Assay results pooled from the literature.
Compare with care: the assays were run in different laboratories.
ACSL4: Long-chain-fatty-acid--CoA ligase 4 (ACSL4, Homo sapiens, UniProt O60488)
PTGER4: Prostaglandin E2 receptor EP4 subtype (PTGER4, Homo sapiens, UniProt P35408)

Compound	target	assay	setting	quantity	value
COc1ccc2oc(-c3ccc4nc(N)oc4c3)c/c(=N\c3ccccc3NC(=O)CCN)c2c1	Death-associated protein kinase 1 (DAPK1, Homo sapiens, UniProt P53355)	binding	1 µM	remaining binding	104%
O=C1NC(=O)C(Cc2ccc(N3CCN(c4ccccn4)CC3)cc2)S1 (stereo not shown)	ACSL4	enzyme activity, inhibitor	10 µM	inhibition	42%
COc1cccc2c(N3CCC(CCP(=O)(O)O)CC3)ncnc12	Ectonucleotide pyrophosphatase/phosphodiesterase family member 1 (Enpp1, Mus musculus, UniProt P06802)	binding, SPR		residence time	9 min
Cc1cc(F)cc2c(CCC(=O)N[C@@H]3C(=O)NC[C@H]3O)c(-c3ccc(F)cc3)[nH]c12	3',5'-cyclic-AMP phosphodiesterase 4D (PDE4D, Homo sapiens, UniProt Q08499)	enzyme activity, inhibitor	10 µM	inhibition	17%
CCN1/C(=C/C(C)=O)Sc2ccc(F)cc21	PTGER4	ligand displacement, radioligand	10 µM	inhibition	4.39%
C#Cc1cc(-c2cc(Nc3nc(N[C@@H](C)c4ccc(F)cn4)ncc3Cl)n[nH]2)ccc1C=O	Serine/threonine-protein kinase 33 (STK33, Homo sapiens, UniProt Q9BYT3)	enzyme activity, inhibitor	0.2 µM	inhibition	7.93%
Cc1cc(S(=O)(=O)N[C@H]2CC[C@H](CN3CCN(c4ccc(C5CCC(=O)NC5=O)cc4F)CC3)CC2)ccc1Nc1ncc(C(F)(F)F)c(N2CCC[C@](C)(O)C2)n1 (stereo partly shown)	Cyclin-dependent kinase 7 (CDK7, Homo sapiens, UniProt P50613)	binding, competition with immobilised ligand	1 µM	remaining binding	55%
COC(=O)/C=C/c1ccc(OCCN(C)C(=O)c2ccccc2)cc1	ACSL4	thermal stability, DSF	5 µM	ΔTm	5.3 °C
C1=C/COCc2cc(ccc2OCCN2CCCC2)Nc2nccc(n2)-c2cccc(c2)COC/1	Serine/threonine-protein kinase MAK (MAK, Homo sapiens, UniProt P20794)	binding	0.1 µM	remaining binding	100%
CNS(=O)(=O)c1ccc(Nc2ncc(C(F)(F)F)c(N3CCC[C@](C)(O)C3)n2)c(C)c1	Mitogen-activated protein kinase 7 (MAPK7, Homo sapiens, UniProt Q13164)	binding, competition with immobilised ligand	1 µM	remaining binding	14%
CCCCC(=O)Nc1ccc(-c2ccc3ncn(CCC)c(=O)c3c2)cn1	Dual specificity protein kinase TTK (TTK, Homo sapiens, UniProt P33981)	binding, competition with immobilised ligand	0.5 µM	remaining binding	64%
C[C@]1(O)CCCN(c2nc(Nc3ccc(S(=O)(=O)N[C@H]4CC[C@H](CN5CCN(c6ccc(C7CCC(=O)NC7=O)cc6F)CC5)CC4)cc3F)ncc2C(F)(F)F)C1 (stereo partly shown)	Serine/threonine-protein kinase RIO3 (RIOK3, Homo sapiens, UniProt O14730)	binding, competition with immobilised ligand	1 µM	remaining binding	100%
NC/C(=C\F)COc1cccc(Cn2c(=S)[nH]c(=O)c3[nH]cnc32)c1	PTGER4	ligand displacement, radioligand	10 µM	inhibition	< 50%
